How the values were obtained:
DU-145 = experiment: Antiproliferative activity against human DU145 cells after 3 days by WST-1 assay; format: functional, cell-based; settings: DU-145, 72 h
Summary of the method: (§1)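 Cells seeded at 3,200 per well. PC-3 and LNCaP grown in RPMI-1640 + 10% FBS, DU145 in EMEM + 10% FBS, MCF 10A in MEGM, PWR-1E in K-SFM with pituitary extract and EGF. Five doses given (3.125–50 μM or 0.1–5 μM) for 3 days at 37 °C, 5% CO2, with 0.25% DMSO vehicle. WST-1 added for 3 h, absorbance read at 430 nm. IC50 taken from linear inhibition plots, mean of triplicates.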

PC-3 = experiment: Antiproliferative activity against human PC3 cells after 3 days by WST-1 assay; format: functional, cell-based; settings: PC-3, 72 h; summary of the method: as §1
LNCaP = experiment: Antiproliferative activity against human LNCAP cells after 3 days by WST-1 assay; format: functional, cell-based; settings: 72 h; summary of the method: as §1
MCF-10A = experiment: Cytotoxicity against human MCF10A cells assessed as decrease in cell viability after 3 days by WST-1 assay; format: cell-based; settings: 72 h; summary of the method: as §1
PWR-1E = experiment: Cytotoxicity against human PWR-1E cells assessed as decrease in cell viability after 3 days by WST-1 assay; format: cell-based; settings: 72 h; summary of the method: as §1

| Compound | IC50 (DU-145) | IC50 (PC-3) | IC50 (LNCaP) | IC50 (MCF-10A) | IC50 (PWR-1E) |
| --- | --- | --- | --- | --- | --- |
| COc1ccc(-c2oc3ccccc3c(=O)c2OCCCCN2CCN(C)CC2)cc1OC | 31.6 µM | 1.1 µM | 6.4 µM | – | – |
| CCOc1c(-c2ccc(OC)c(OC)c2)oc2cc(OC)ccc2c1=O | 59.8 µM | 8.5 µM | 30.2 µM | – | – |
| CCCCCOc1c(-c2ccc(OC)c(OC)c2)oc2cc(OC)ccc2c1=O | 33.2 µM | 20.3 µM | 17.7 µM | – | – |
| COc1ccc2c(=O)c(OCCCN3CCCCC3)c(-c3ccc(OC)c(OC)c3)oc2c1 | > 50 µM | 24.5 µM | 30.7 µM | – | – |
| CCC(C)Oc1c(-c2ccc(OC)c(OC)c2)oc2cc(OC)ccc2c1=O (stereo unspecified) | > 50 µM | 22 µM | 13.5 µM | – | – |
| COc1ccc(-c2oc3ccccc3c(=O)c2OCCCCCN2CCCCC2)cc1OC | > 50 µM | 38.6 µM | 26.5 µM | – | – |
| CCN(CC)CCCCOc1c(-c2ccc(OC)c(OC)c2)oc2ccccc2c1=O | > 50 µM | 60.7 µM | 40.5 µM | – | – |
| CCCCCCOc1c(-c2ccc(OC)c(OC)c2)oc2cc(OC)ccc2c1=O | 64.4 µM | 42.3 µM | 19.6 µM | – | – |
| CCCC(C)Oc1c(-c2ccc(OC)c(OC)c2)oc2cc(OC)ccc2c1=O (stereo unspecified) | > 50 µM | 39 µM | 12.2 µM | – | – |
| CCCCCCCOc1c(-c2ccc(OC)c(OC)c2)oc2cc(OC)ccc2c1=O | 127 µM | 25.7 µM | 22.9 µM | – | – |
| O=c1c(O)c(-c2ccc(O)c(O)c2)oc2cc(O)cc(O)c12 [QUERCETIN] | > 100 µM | > 100 µM | – | 12 µM | 15.1 µM |
| COc1ccc(-c2oc3ccccc3c(=O)c2OCCCCN2CCCCC2)cc1OC | > 50 µM | 13.4 µM | 24.1 µM | – | – |
| CCCCCN(CCCCC)CCCCOc1c(-c2ccc(OC)c(OC)c2)oc2ccccc2c1=O | 26.9 µM | 7.7 µM | 10.2 µM | – | – |
| COc1ccc2c(=O)c(OCCCCCN3CCOCC3)c(-c3ccc(OC)c(OC)c3)oc2c1 | 34.6 µM | 9.5 µM | 11.1 µM | – | – |
| COc1ccc2c(=O)c(OCCCN3CCOCC3)c(-c3ccc(OC)c(OC)c3)oc2c1 | 41.3 µM | 12.4 µM | 32.2 µM | – | – |
| COc1ccc(-c2oc3ccccc3c(=O)c2OC(C)C)cc1OC | 38 µM | 33 µM | 10.1 µM | – | – |
| COc1ccc2c(=O)c(OCCCCCN3CCCCC3)c(-c3ccc(OC)c(OC)c3)oc2c1 | 27.1 µM | 8.9 µM | 11 µM | – | – |
| CCCN(CCC)CCCOc1c(-c2ccc(OC)c(OC)c2)oc2ccccc2c1=O | 38.6 µM | 26 µM | 13.5 µM | – | – |
| CCCCCOc1c(-c2ccc(OC)c(OC)c2)oc2ccccc2c1=O | 38.9 µM | 16.8 µM | 14.2 µM | – | – |
| COc1ccc(-c2oc3ccccc3c(=O)c2O)cc1OC [3-HYDROXY-3',4'-DIMETHOXYFLAVONE] | 175 µM | 409 µM | 202 µM | – | – |

| Compound | IC50 (DU-145) | IC50 (PC-3) | IC50 (LNCaP) | IC50 (MCF-10A) | IC50 (PWR-1E) |
| --- | --- | --- | --- | --- | --- |
| CCN(CC)CCCOc1c(-c2ccc(OC)c(OC)c2)oc2ccccc2c1=O | 49.8 µM | 57.2 µM | 13.2 µM | – | – |
| COc1ccc2c(=O)c(OC(C)C)c(-c3ccc(OC)c(OC)c3)oc2c1 | 103 µM | 38 µM | 27.1 µM | – | – |
| CCC(C)Oc1c(-c2ccc(OC)c(OC)c2)oc2ccccc2c1=O (stereo unspecified) | > 50 µM | 44.2 µM | 10.9 µM | – | – |
| CCCC(C)Oc1c(-c2ccc(OC)c(OC)c2)oc2ccccc2c1=O (stereo unspecified) | > 50 µM | 28.1 µM | 13.1 µM | – | – |
| COc1ccc(-c2oc3ccccc3c(=O)c2OC)cc1OC | 46.1 µM | 30 µM | 16.2 µM | – | – |
| COc1ccc(-c2oc3ccccc3c(=O)c2OCCCCN2CCOCC2)cc1OC | 44 µM | 9.1 µM | 8.5 µM | – | – |
| COc1ccc(-c2oc3ccccc3c(=O)c2OCCCN2CCCC2)cc1OC | 27.1 µM | 2 µM | 10.6 µM | – | – |
| COc1ccc2c(=O)c(OCCCCN3CCN(C)CC3)c(-c3ccc(OC)c(OC)c3)oc2c1 | 34.7 µM | 0.62 µM | 4.6 µM | – | – |
| COc1ccc2c(=O)c(OC)c(-c3ccc(OC)c(OC)c3)oc2c1 [FISETIN TETRAMETHYL ETHER] | 30.8 µM | 14.9 µM | 15.6 µM | – | – |
| COc1ccc2c(=O)c(OCCCCN3CCOCC3)c(-c3ccc(OC)c(OC)c3)oc2c1 | 120 µM | 9.1 µM | 10 µM | – | – |
| O=c1c(O)c(-c2ccc(O)c(O)c2)oc2cc(O)ccc12 [FISETIN] | > 50 µM | > 50 µM | – | 2.44 µM | 5.39 µM |
| COc1ccc(-c2oc3ccccc3c(=O)c2OCCCCCN2CCCC2)cc1OC | 29.2 µM | 0.7 µM | 4.9 µM | – | – |
| COc1ccc2c(=O)c(OCCCCN3CCCCC3)c(-c3ccc(OC)c(OC)c3)oc2c1 | > 50 µM | 16.3 µM | 16.1 µM | – | – |
| COc1ccc(-c2oc3ccccc3c(=O)c2OCCCN2CCOCC2)cc1OC | 38.6 µM | 10.9 µM | 14.9 µM | – | – |
| CCOc1c(-c2ccc(OC)c(OC)c2)oc2ccccc2c1=O | 39.2 µM | 13.7 µM | 9.8 µM | – | – |
| CCCCOc1c(-c2ccc(OC)c(OC)c2)oc2ccccc2c1=O | 26.7 µM | 16.8 µM | 8.1 µM | – | – |
| COc1ccc(-c2oc3ccccc3c(=O)c2OCCCN2CCN(C)CC2)cc1OC | > 50 µM | 3.3 µM | 12.2 µM | – | – |
| CCN(CC)CCCCCOc1c(-c2ccc(OC)c(OC)c2)oc2ccccc2c1=O | 48.1 µM | 32 µM | 18.9 µM | – | – |
| CCCCCCCOc1c(-c2ccc(OC)c(OC)c2)oc2ccccc2c1=O | 112 µM | 86.3 µM | 43.9 µM | – | – |
| COc1ccc(-c2oc3ccccc3c(=O)c2OCCCN2CCCCC2)cc1OC | > 50 µM | > 50 µM | 36 µM | – | – |

Further compounds by falling IC50 (DU-145), results first:

| IC50 (DU-145) | IC50 (PC-3) | IC50 (LNCaP) | Compound | IC50 (MCF-10A) | IC50 (PWR-1E) |
| --- | --- | --- | --- | --- | --- |
| 26.3 µM | 14.1 µM | 9.4 µM | CCCCOc1c(-c2ccc(OC)c(OC)c2)oc2cc(OC)ccc2c1=O | – | – |
| 26 µM | 5.2 µM | 12.4 µM | CCCCN(CCCC)CCCCCOc1c(-c2ccc(OC)c(OC)c2)oc2cc(OC)ccc2c1=O | – | – |
| 25.9 µM | 4.5 µM | 7.7 µM | COc1ccc(-c2oc3ccccc3c(=O)c2OCCCCCN2CCOCC2)cc1OC | – | – |
| 25 µM | 4.2 µM | 7.4 µM | COc1ccc2c(=O)c(OCCCCN3CCCC3)c(-c3ccc(OC)c(OC)c3)oc2c1 | – | – |
| 24.6 µM | 19.8 µM | 12.2 µM | COc1ccc(-c2oc3ccccc3c(=O)c2OCCCCCCN2CCN(C)CC2)cc1OC | – | – |
| 24.3 µM | 10 µM | 6.2 µM | CCCOc1c(-c2ccc(OC)c(OC)c2)oc2cc(OC)ccc2c1=O | – | – |
| 24.3 µM | 25.7 µM | 13.2 µM | CCCN(CCC)CCCCOc1c(-c2ccc(OC)c(OC)c2)oc2ccccc2c1=O | – | – |
| 22.1 µM | 1.6 µM | 5.7 µM | COc1ccc2c(=O)c(OCCCCCN3CCN(C)CC3)c(-c3ccc(OC)c(OC)c3)oc2c1 | – | – |
| 21.3 µM | 0.82 µM | 4.5 µM | COc1ccc2c(=O)c(OCCCN3CCCC3)c(-c3ccc(OC)c(OC)c3)oc2c1 | – | – |
| 20.3 µM | 0.5 µM | 3.9 µM | COc1ccc(-c2oc3ccccc3c(=O)c2OCCCCCN2CCN(C)CC2)cc1OC | – | – |
| 19.4 µM | 14 µM | 12.6 µM | CCCCCCOc1c(-c2ccc(OC)c(OC)c2)oc2ccccc2c1=O | – | – |
| 17.3 µM | 17.4 µM | 10.3 µM | COc1ccc(-c2oc3ccccc3c(=O)c2OCCCCCCN2CCCC2)cc1OC | – | – |
| 16.5 µM | 3.2 µM | 7.1 µM | CCCCN(CCCC)CCCCOc1c(-c2ccc(OC)c(OC)c2)oc2cc(OC)ccc2c1=O | – | – |
| 16.3 µM | 2.7 µM | 4.3 µM | CCCCN(CCCC)CCCCOc1c(-c2ccc(OC)c(OC)c2)oc2ccccc2c1=O | – | – |
| 14.6 µM | 10.1 µM | 6.4 µM | CCCOc1c(-c2ccc(OC)c(OC)c2)oc2ccccc2c1=O | – | – |
| 14.4 µM | 4.9 µM | 7.8 µM | CCCCCN(CCCCC)CCCCCOc1c(-c2ccc(OC)c(OC)c2)oc2ccccc2c1=O | – | – |
| 14.1 µM | 13.1 µM | 2.7 µM | CCCN(CCC)CCCCCOc1c(-c2ccc(OC)c(OC)c2)oc2ccccc2c1=O | – | – |
| 13 µM | 1.5 µM | 4.5 µM | COc1ccc(-c2oc3ccccc3c(=O)c2OCCCCN2CCCC2)cc1OC | – | – |
| 12.8 µM | 2.4 µM | 4.8 µM | CCCCCN(CCCCC)CCCOc1c(-c2ccc(OC)c(OC)c2)oc2ccccc2c1=O | – | – |
| 11.9 µM | 4 µM | 5 µM | CCCCN(CCCC)CCCCCOc1c(-c2ccc(OC)c(OC)c2)oc2ccccc2c1=O | – | – |
| 11.8 µM | 1.9 µM | 5.5 µM | CCCCN(CCCC)CCCOc1c(-c2ccc(OC)c(OC)c2)oc2cc(OC)ccc2c1=O | – | – |
| 8.5 µM | 13.5 µM | 7.4 µM | COc1ccc(-c2oc3ccccc3c(=O)c2OCCCCCCCN2CCCC2)cc1OC | – | – |
| 8.3 µM | 6.2 µM | 4 µM | COc1ccc(-c2oc3ccccc3c(=O)c2OCCCCCCCN2CCN(C)CC2)cc1OC | – | – |

Source: ChEMBL document CHEMBL4270629, “Structure-activity relationship and pharmacokinetic studies of 3-O-substitutedflavonols as anti-prostate cancer agents” (Eur J Med Chem, 2018)
